# Key:
# Homo sapiens [1] = species: Homo sapiens; experiment: Relative cytotoxicity against Human bone marrow samples; Value is in range, activity expressed as IC90; format: functional
# Summary of the method: (§1)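 Second-stage assay on HL-60 (5 × 10^4/well) and soybean-agglutinin-negative mononuclear marrow cells (5 × 10^5/well) from six healthy donors. Four wells per concentration, 48 h at 37 °C, then [125I]iododeoxyuridine plus fluorodeoxyuridine for 18 h. Inhibition from fractional uptake decrease; IC50/IC90 by median-effect equation. Ranges are antilog(mean log ± 2SD); ratios use mean antilogs.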
# HL-60 [2] = experiment: Cytotoxic activity against Human promyelocytic Leukemia HL-60 Concentration of agent required to reduce cell viability by 50%; format: functional, cell-based
# Summary of the method: (§2)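 Modified MTT assay. Cells seeded per well with graded drug: CHO 2.5 × 10^3, B16 5 × 10^3, P388 and LLC 10^4, HL-60 and LoVo 5 × 10^4. After 68 h, MTT (2.5 mg/mL) added for 4 h at 37 °C. Formazan dissolved in DMSO and A550 read. Inhibition taken as fractional A550 decrease vs control. IC50/IC90 from Chou's median-effect equation.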
# Homo sapiens [3] = species: Homo sapiens; experiment: Relative cytotoxicity against Human bone marrow samples; Value is in range, activity expressed as IC50; format: functional; summary of the method: as §1
# P388 [4] = experiment: Cytotoxic activity Murine Lymphocytic Leukemia P388 Concentration of agent required to reduce cell viability by 90%; format: functional; conditions: Mus musculus; summary of the method: as §2
# HL-60 [5] = experiment: Relative cytotoxicity against Human promyelocytic Leukemia(HL-60) cells; Value is in range, activity expressed as IC50; format: functional, cell-based; summary of the method: as §1
# B16 [6] = experiment: Cytotoxic activity against solid tumor, B16 (murine melanoma) Concentration of agent required to reduce cell viability by 90%; format: functional; conditions: Mus musculus; summary of the method: as §2
# CHO [7] = experiment: Cytotoxic activity against solid tumor, CHO (Chinese hamster ovaric carcinoma) Concentration of agent required to reduce cell viability by 50%; format: functional, cell-based; conditions: Cricetulus griseus; summary of the method: as §2
# [8] = Ratio of antilog(mean log IC50 in bone marrow sample) and antolog(mean log IC50) in HL-60); format: functional; summary of the method: as §1
# B16 [9] = experiment: Cytotoxic activity against solid tumor, B16 (murine melanoma) Concentration of agent required to reduce cell viability by 50%; format: functional, cell-based; conditions: Mus musculus; summary of the method: as §2
# [10] = Ratio of antilog(mean log IC90 in bone marrow sample) and antolog(mean log IC90) in HL-60); format: functional; summary of the method: as §1
# P388 [11] = experiment: Cytotoxic activity against Murine Lymphocytic Leukemia P388 Concentration of agent required to reduce cell viability by 50%; format: functional, cell-based; conditions: Mus musculus; summary of the method: as §2
# [12] = Ratio of antilog(mean log IC50 in bone marrow sample) and antolog(mean log IC90) in HL-60); format: functional; summary of the method: as §1
# CHO [13] = experiment: Cytotoxic activity against solid tumor, CHO (Chinese hamster ovaric carcinoma) Concentration of agent required to reduce cell viability by 90%; format: functional; conditions: Cricetulus griseus; summary of the method: as §2
# HL-60 [14] = experiment: Cytotoxic activity against Human promyelocytic Leukemia HL-60 Concentration of agent required to reduce cell viability by 90%; format: functional; summary of the method: as §2
# HL-60 [15] = experiment: Relative cytotoxicity against Human promyelocytic Leukemia(HL-60) cells; Value is in range, activity expressed as IC90; format: functional; summary of the method: as §1
# [16] = tested on: Lewis lung carcinoma cell line; experiment: Cytotoxic activity against solid tumor LLC(Lewis lung carcinoma), concentration of agent required to reduce cell viability by 50%; format: functional, cell-based; conditions: Mus musculus; summary of the method: as §2
# LoVo [17] = experiment: Cytotoxic activity against solid tumor, LoVo, (human colon adenocarcinoma) Concentration of agent required to reduce cell viability by 90%; format: functional; summary of the method: as §2
# [18] = tested on: Lewis lung carcinoma cell line; experiment: Cytotoxic activity against solid tumor LLC(Lewis lung carcinoma), concentration of agent required to reduce cell viability by 90%; format: functional; conditions: Mus musculus; summary of the method: as §2
# LoVo [19] = experiment: Cytotoxic activity against solid tumor, LoVo, (human colon adenocarcinoma) Concentration of agent required to reduce cell viability by 50%; format: functional, cell-based; summary of the method: as §2
# P388 [20] = experiment: Cytotoxic activity against murine lymphocytic leukemia P388 concentration of agent required to reduce cell viability by 50%; format: functional, cell-based; conditions: Mus musculus; summary of the method: as §2
# HL-60 [21] = experiment: Cytotoxic activity against human promyelocytic leukemia HL-60 concentration of agent required to reduce cell viability by 50%; format: functional, cell-based; summary of the method: as §2
# P388 [22] = experiment: Cytotoxic activity against murine lymphocytic leukemia P388 concentration of agent required to reduce cell viability by 90%; format: functional; conditions: Mus musculus; summary of the method: as §2
# HL-60 [23] = experiment: Cytotoxic activity against human promyelocytic leukemia HL-60 concentration of agent required to reduce cell viability by 90%; format: functional; summary of the method: as §2
SMILES,IC50 (HL-60 [2]),IC90 (P388 [4]),IC90 (B16 [6]),IC50 (CHO [7]),IC50 (B16 [9]),IC50 (P388 [11]),IC90 (CHO [13]),IC90 (HL-60 [14]),also measured
CCn1c2cc(N3CCC(O)CC3)c(N)cc2c(=O)c2c(O)cc(O)cc21,5.4 µM,9.4 µM,> 50 µM,9.9 µM,26 µM,3.4 µM,38 µM,9.2 µM,IC90 (Homo sapiens [1]): 15.9 µM; IC50 (Homo sapiens [3]): 1.8 µM; IC50 (HL-60 [5]): 6.64 µM; Ratio [8]: 0.4; Ratio [10]: 1.5; Ratio [12]: 0.2; IC90 (HL-60 [15]): 11.7 µM
CCN(CC)CCn1c2cc(N3CCCC3)c(N)cc2c(=O)c2c(O)cc(O)cc21,96 µM,21 µM,,,,9.7 µM,,> 100 µM,
CCN(CC)CCn1c2cc(NC)c(N)cc2c(=O)c2c(O)cc(O)cc21,9.7 µM,7 µM,24 µM,8.2 µM,3.8 µM,3.9 µM,36 µM,27 µM,IC50 [16]: 23 µM; IC90 (LoVo [17]): 44 µM; IC90 [18]: 64 µM; IC50 (LoVo [19]): 26 µM
CCN(CC)CCNc1cc2c(cc1N)c(=O)c1c(O)cc(O)cc1n2CC,19 µM,11 µM,38 µM,8.1 µM,10 µM,4.3 µM,17 µM,46 µM,IC50 [16]: 25 µM; IC90 (LoVo [17]): 30 µM; IC90 [18]: 46 µM; IC50 (LoVo [19]): 19 µM
CCn1c2cc(N3CC(C)NC(C)C3)c(N)cc2c(=O)c2c(O)cc(O)cc21 (stereo unspecified),21 µM,18 µM,32 µM,12 µM,22 µM,6.2 µM,38 µM,32 µM,IC50 [16]: 29 µM; IC90 (LoVo [17]): 37 µM; IC90 [18]: 43 µM; IC50 (LoVo [19]): 21 µM
CCn1c2cc(N3CCSCC3)c(N)cc2c(=O)c2c(O)cc(O)cc21,,> 100 µM,,,,> 100 µM,,,
CCN(CC)CCn1c2cc(OC)c(N)cc2c(=O)c2c(O)cc(O)cc21,8.2 µM,5.9 µM,11 µM,5.6 µM,3.4 µM,2.8 µM,20 µM,27 µM,IC50 [16]: 10 µM; IC90 (LoVo [17]): 36 µM; IC90 [18]: 32 µM; IC50 (LoVo [19]): 11 µM
CN1CCN(c2cc3c(cc2N)c(=O)c2c(O)cc(O)cc2n3C)CC1,24 µM,11 µM,,,,7.2 µM,,39 µM,
CCn1c2cc(Cl)c(N)cc2c(=O)c2c(O)cc(O)cc21,13 µM,13 µM,28 µM,5.8 µM,2.8 µM,1.6 µM,71 µM,74 µM,IC90 (Homo sapiens [1]): 74.1 µM; IC50 (Homo sapiens [3]): 7.08 µM; IC50 (HL-60 [5]): 17 µM; IC50 [16]: 16 µM; IC90 (LoVo [17]): > 100 µM; Ratio [8]: 0.6; IC90 [18]: > 100 µM; Ratio [10]: 0.5; Ratio [12]: 0.1; IC90 (HL-60 [15]): 97.5 µM; IC50 (LoVo [19]): 15 µM
CCN(CC)CCn1c2cc(N3CCSCC3)c(N)cc2c(=O)c2c(O)cc(O)cc21,,19 µM,,,,8.8 µM,,,
CCn1c2cc(N3CCCC3)c(N)cc2c(=O)c2c(O)cc(O)cc21,,> 100 µM,,,,> 100 µM,,,
CCn1c2cc(Cl)ccc2c(=O)c2c(O)cc(O)cc21,> 100 µM,> 100 µM,,,,> 100 µM,,> 100 µM,
CCN(CC)CCn1c2cc(N3CCN(C)CC3)c(N)cc2c(=O)c2c(OC)cc(OC)cc21,,,,,,,,,IC50 (P388 [20]): 3.4 µM; IC50 (HL-60 [21]): 8.3 µM; IC90 (P388 [22]): 5.8 µM; IC90 (HL-60 [23]): 17 µM
CCN(CC)CCn1c2cc(O)c(N)cc2c(=O)c2c(O)cc(O)cc21,> 100 µM,56 µM,,,,26 µM,,> 100 µM,
CCn1c2cc(Cl)c(N)cc2c(=O)c2c(O)cc(OC)cc21,,,,,,,,,IC50 (P388 [20]): 16 µM; IC90 (P388 [22]): > 100 µM
CCn1c2cc(Cl)c(N)cc2c(=O)c2c(OC)cc(OC)cc21,,,,,,,,,IC50 (P388 [20]): 14 µM; IC50 (HL-60 [21]): 16 µM; IC90 (P388 [22]): 33 µM; IC90 (HL-60 [23]): 62 µM
CCN(CC)CCn1c2cc(N3CCN(C)CC3)c(N)cc2c(=O)c2c(O)cc(O)cc21,11 µM,13 µM,23 µM,7.1 µM,16 µM,7.2 µM,16 µM,19 µM,IC50 [16]: 24 µM; IC90 (LoVo [17]): 21 µM; IC90 [18]: 35 µM; IC50 (LoVo [19]): 17 µM
COc1cc(O)c2c(=O)c3cc(N)c(N4CCN(C)CC4)cc3n(C)c2c1,,,,,,,,,IC50 (P388 [20]): 3.4 µM; IC50 (HL-60 [21]): 23 µM; IC90 (P388 [22]): 6.8 µM; IC90 (HL-60 [23]): 33 µM
CN1CCN(c2cc3nc4cc(O)cc(O)c4c(O)c3cc2N)CC1,> 100 µM,> 100 µM,,,,57 µM,,> 100 µM,
CCn1c2cc(N3CCN(C)CC3)c(N)cc2c(=O)c2c(OC)cc(OC)cc21,,,,,,,,,IC50 (P388 [20]): 16 µM; IC50 (HL-60 [21]): 61 µM; IC90 (P388 [22]): 26 µM; IC90 (HL-60 [23]): 99 µM
CCN(CC)c1cc2c(cc1N)c(=O)c1c(O)cc(O)cc1n2CC,24 µM,50 µM,,,,24 µM,,58 µM,
CCN(CC)CCn1c2cc(Cl)c(N)cc2c(=O)c2c(OC)cc(OC)cc21,,,,,,,,,IC50 (P388 [20]): 4.3 µM; IC50 (HL-60 [21]): 8.6 µM; IC90 (P388 [22]): 14 µM; IC90 (HL-60 [23]): 29 µM

# Source: ChEMBL document CHEMBL1132240, “Design and synthesis of modified quinolones as antitumoral acridones” (J Med Chem, 1999)
